The values that follow come from ChEMBL document CHEMBL3867423, “New imidazolidineiminothione derivatives: Synthesis, spectral characterization and evaluation of antitumor, antiviral, antibacterial and antifungal activities” (Eur J Med Chem, 2016).

Values after ≈ are worked out from the molar mass of the structure shown.

In test [1] the test system is Candida albicans. The experiment in a line: Antifungal activity against Candida albicans IMRU 3669 at 5 mg after 24 hrs by agar well diffusion assay. The format is functional. The conditions noted are these: IMRU 3669, 24 h, read-out: DIZ. The method, boiled down:
(§1)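 Agar well diffusion. 100 µL inoculum (1×10⁸ CFU/mL bacteria, 1×10⁶ CFU/mL yeast) spread on nutrient agar (bacteria) or Sabouraud dextrose agar (fungi). 10 mm wells loaded with 100 µL of 5 mg/mL compound in DMSO. DMSO as negative control. Erythromycin (bacteria) or […] (fungi) at 5 mg/ml as standards. Plates incubated 24 h at 37 °C. Inhibition zone diameter (mm) measured, mean of triplicate.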
For orientation: A growth-free zone around the sample is the usual read-out of agar diffusion tests.

Test [2] is described as follows: Cytotoxicity against human HepG2 cells assessed as decrease in cell viability after 48 hrs by SRB assay. The format is functional, cell-based. The gist of the method: (§2)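 SRB assay. Cells seeded at 10⁴ per well and allowed to attach for 24 h. Exposed to 0, 5, 12.5, 25 and 50 µg/mL, triplicate wells per dose, for 48 h at 37 °C in 5% CO₂. Cells fixed and SRB-stained; excess dye removed with acetic acid, bound dye recovered in Tris-EDTA and read on an ELISA reader. IC50 read from the surviving-fraction curve.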

The subject of test [3] is Micrococcus luteus. The experiment in a line: Antibacterial activity against Micrococcus luteus ATCC 10240 after 24 hrs by two-fold serial dilution method. The settings on record: ATCC 10240, 24 h. The format is functional. The gist of the method:
(§3)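 Two-fold serial dilutions of DMSO stock in adjusted Mueller-Hinton broth, final 100 to 0.78 µg/ml. Bacteria pre-grown in nutrient broth, fungi in malt extract broth (48 h). Each 5 ml tube given 0.1 ml inoculum (1×10⁸ CFU/ml bacteria, 1×10⁶ CFU/ml fungi), incubated 37 °C 24 h. MIC taken as lowest concentration with no growth; triplicate, averaged.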

The next test relates to Escherichia coli. Nature of the test: Antibacterial activity against Escherichia coli ATCC 10536 at 5 mg after 24 hrs by agar well diffusion assay. The format is functional. The settings on record: ATCC 10536, 24 h, read-out: DIZ. The gist of the method:
as §1

In test [4] the test system is Pseudomonas aeruginosa. Nature of the test: Antibacterial activity against Pseudomonas aeruginosa ATCC 25619 at 5 mg after 24 hrs by agar well diffusion assay. The format is functional. The conditions noted are these: ATCC 25619, 24 h, read-out: DIZ. The method, boiled down:
as §1

The test system of test [5] is Bacillus pumilus. The experiment in a line: Antibacterial activity against Bacillus pumilus after 24 hrs by two-fold serial dilution method. The format is functional. The gist of the method: as §3
The nature of test [6]: Cytotoxicity against human MCF7 cells assessed as decrease in cell viability after 48 hrs by SRB assay. Further details: unit not given here. The format is functional, cell-based. The method, boiled down: as §2
On the technique in general: Sulforhodamine B stains cellular protein and so reports cell mass.

The test system of test [7] is Candida albicans. Nature of the test: Antifungal activity against Candida albicans IMRU 3669 after 24 hrs by two-fold serial dilution method. The settings on record: IMRU 3669, 24 h. The format is functional. The method, boiled down:
as §3

In another test the test system is Aspergillus niger. The experiment in a line: Antifungal activity against Aspergillus niger at 5 mg after 24 hrs by agar well diffusion assay. The format is functional. The conditions noted are these: read-out: DIZ. The gist of the method: as §1
For another test, the system named is Human alphaherpesvirus 1. Nature of the test: Antiviral activity against HSV1 infected in African green monkey Vero cells by plaque formation assay. The format is functional. Further details: concentration or dose not given beside the values.
Test [8] can be described thus: Antifungal activity against Penicillium chrysogenum at 5 mg after 24 hrs by agar well diffusion assay. The format is functional. The gist of the method: as §1
Test [9] deals with Micrococcus luteus. Nature of the test: Antibacterial activity against Sarcina lutea at 5 mg after 24 hrs by agar well diffusion assay. The format is functional. The settings on record: read-out: DIZ. The method, boiled down:
as §1

The next test concerns Bacillus subtilis. Nature of the test: Antibacterial activity against Bacillus subtilis NCTC 10400 at 5 mg after 24 hrs by agar well diffusion assay. The format is functional. The conditions noted are these: NCTC 10400, 24 h, read-out: DIZ. The method, boiled down:
as §1

Test [10] concerns Pseudomonas aeruginosa. The experiment in a line: Antibacterial activity against Pseudomonas aeruginosa ATCC 25619 after 24 hrs by two-fold serial dilution method. The settings on record: ATCC 25619, 24 h. The format is functional. The method, boiled down:
as §3

The next test has as its system Coxsackievirus B4. Nature of the test: Antiviral activity against human Coxsackie virus B4 infected in African green monkey Vero cells by plaque formation assay. The format is functional. Further details: concentration or dose not given beside the values.
Test [11] has as its system Bacillus pumilus. The experiment in a line: Antibacterial activity against Bacillus pumilus at 5 mg after 24 hrs by agar well diffusion assay. The format is functional. The conditions noted are these: read-out: DIZ. The method, boiled down:
as §1

The test system of the next test is Hepatovirus A. The experiment in a line: Antiviral activity against Hepatitis A virus infected in African green monkey Vero cells by plaque formation assay. The format is functional. Further details: concentration or dose not given beside the values.
The test system of test [12] is Micrococcus luteus. The experiment in a line: Antibacterial activity against Micrococcus luteus ATCC 10240 at 5 mg after 24 hrs by agar well diffusion assay. The settings on record: ATCC 10240, 24 h, read-out: DIZ. The format is functional. The method, boiled down:
as §1

Test [13] deals with Micrococcus luteus. Nature of the test: Antibacterial activity against Sarcina lutea after 24 hrs by two-fold serial dilution method. The format is functional. The method, boiled down:
as §3

Test [14] can be described thus: Cytotoxicity against human HCT116 cells assessed as decrease in cell viability after 48 hrs by SRB assay. The format is functional, cell-based. The settings on record: hct-116. The method, boiled down: as §2
Test [15] can be described thus: Cytotoxicity against human PC3 cells assessed as decrease in cell viability after 48 hrs by SRB assay. The format is functional, cell-based. The settings on record: pc-3. The method, boiled down:
as §2

For `CSc1ccc(N2C(=N)C(=S)N(c3cc(Cl)cc(Cl)c3)C2=O)cc1`, the zone of inhibition at 5000 µg/disc with Candida albicans [1] was determined as 25 mm; in the test with Escherichia coli it was 23 mm; in the test with Pseudomonas aeruginosa [4] it was 21 mm; in the test with Aspergillus niger, 19 mm; in the test with Micrococcus luteus [9], 26 mm; in the test with Bacillus subtilis, 24 mm. In addition, the zone of inhibition at 5000 µg/disc in the test with Bacillus pumilus [11] is 25 mm; in the test with Micrococcus luteus [12], 18 mm. Also, the IC50 was determined as 0.029 µg in [2], 0.018 in [6], 0.031 µg in [14] and 0.049 µg in test [15]. The MIC against Micrococcus luteus [3] stood at 6.25 µg/mL (≈ 15.8 µM); with Bacillus pumilus [5] it was 6.25 µg/mL (≈ 15.8 µM); against Candida albicans [7] it was 6.25 µg/mL (≈ 15.8 µM); in the test with Pseudomonas aeruginosa [10], 0.78 µg/mL (≈ 1.97 µM); in the test with Micrococcus luteus [13] it was 6.25 µg/mL (≈ 15.8 µM). Also, the Activity in the test on Human alphaherpesvirus 1 is 3.4%; in the test with Coxsackievirus B4, 0%; with Hepatovirus A, 0%. The same compound came in with an inhibition zone (IZ) in test [8] of 20 mm.
Consider `COc1ccc(OC)c(N2C(=O)N(c3ccc(SC)cc3)C(=N)C2=S)c1`, for which the zone of inhibition at 5000 µg/disc stood at 27 mm with Candida albicans [1]; 29 mm with Escherichia coli; 25 mm with Pseudomonas aeruginosa [4]; 20 mm in the test on Aspergillus niger; 31 mm in the test with Micrococcus luteus [9]; 29 mm with Bacillus subtilis. Moreover, the zone of inhibition at 5000 µg/disc in the test with Bacillus pumilus [11] is 20 mm; in the test on Micrococcus luteus [12], 17 mm. For the same compound, the IC50 in test [2] stood at 0.029 µg; in [6] it was 0.028; in test [14] it was 0.05 µg; in test [15] it was 0.047 µg. Also, the minimum inhibitory concentration (MIC) in the test with Micrococcus luteus [3] worked out at 6.25 µg/mL (≈ 16.1 µM); against Bacillus pumilus [5] it was 6.25 µg/mL (≈ 16.1 µM); in the test on Candida albicans [7], 6.25 µg/mL (≈ 16.1 µM); against Pseudomonas aeruginosa [10], 0.78 µg/mL (≈ 2.01 µM); with Micrococcus luteus [13], 6.25 µg/mL (≈ 16.1 µM). Also, the Activity with Human alphaherpesvirus 1 is recorded as 85.7%; in the test on Coxsackievirus B4, 18.5%; in the test on Hepatovirus A it was 0%. Besides, the inhibition zone (IZ) in test [8] worked out at 22 mm.
On to `COc1ccc(N2C(=N)C(=S)N(c3cc(OC)ccc3OC)C2=O)cc1`, for which the zone of inhibition at 5000 µg/disc was found to be 29 mm in the test with Candida albicans [1]; 28 mm in the test with Escherichia coli; 26 mm in the test with Pseudomonas aeruginosa [4]; 19 mm with Aspergillus niger; 27 mm in the test with Micrococcus luteus [9]; 28 mm in the test with Bacillus subtilis. Moreover, the zone of inhibition at 5000 µg/disc in the test on Bacillus pumilus [11] was determined as 23 mm; in the test with Micrococcus luteus [12], 17 mm. Besides, the IC50 in test [2] came out at 0.032 µg; in [6], 0.031; in test [14], 0.051 µg; in test [15] it was 0.051 µg. Also, the MIC in the test with Micrococcus luteus [3] was found to be 6.25 µg/mL (≈ 16.8 µM); against Bacillus pumilus [5] it was 3.12 µg/mL (≈ 8.4 µM); against Candida albicans [7], 6.25 µg/mL (≈ 16.8 µM); with Pseudomonas aeruginosa [10], 0.78 µg/mL (≈ 2.1 µM); with Micrococcus luteus [13], 6.25 µg/mL (≈ 16.8 µM). For the same compound, the Activity was found to be 42% in the test with Human alphaherpesvirus 1, 0% in the test on Coxsackievirus B4 and 60.1% with Hepatovirus A. This compound had an inhibition zone (IZ) in test [8] of 20 mm.
For `Cc1ccc(F)cc1N1C(=N)C(=S)N(c2cc(Cl)cc(Cl)c2)C1=O`, the zone of inhibition at 5000 µg/disc stood at 18 mm in the test with Candida albicans [1]; 18 mm in the test with Escherichia coli; 22 mm in the test with Pseudomonas aeruginosa [4]; 22 mm in the test on Aspergillus niger; 24 mm in the test with Micrococcus luteus [9]; 20 mm in the test with Bacillus subtilis. For the same compound, the zone of inhibition at 5000 µg/disc in the test with Bacillus pumilus [11] stood at 21 mm; in the test on Micrococcus luteus [12], 20 mm. In addition, the IC50 in test [2] amounted to 0.05 µg; in [6], 0.011; in test [14] it was 0.034 µg; in test [15], 0.064 µg. Further, the MIC amounted to 6.25 µg/mL (≈ 16.4 µM) against Micrococcus luteus [3]; 6.25 µg/mL (≈ 16.4 µM) against Bacillus pumilus [5]; 6.25 µg/mL (≈ 16.4 µM) in the test on Candida albicans [7]; 3.12 µg/mL (≈ 8.16 µM) with Pseudomonas aeruginosa [10]; 3.12 µg/mL (≈ 8.16 µM) against Micrococcus luteus [13]. For the same compound, the figures for the Activity in the test on Human alphaherpesvirus 1, with Coxsackievirus B4 and in the test on Hepatovirus A were 45.3%, 31.1% and 20.6%, respectively. Also, the inhibition zone (IZ) in test [8] is 21 mm.
In the case of `Cc1ccc(N2C(=N)C(=S)N(c3cc(Cl)cc(Cl)c3)C2=O)cc1`, the zone of inhibition at 5000 µg/disc was 21 mm in the test on Candida albicans [1]; 16 mm in the test with Escherichia coli; 16 mm with Pseudomonas aeruginosa [4]; 18 mm with Aspergillus niger; 28 mm in the test with Micrococcus luteus [9]; 16 mm with Bacillus subtilis. For the same compound, the zone of inhibition at 5000 µg/disc in the test with Bacillus pumilus [11] is 20 mm; with Micrococcus luteus [12] it was 17 mm. The IC50 in test [2] was 0.014 µg; in [6], 0.009; in test [14], 0.053 µg; in [15] it was 0.035 µg. Also, the Activity amounted to 71.6% with Human alphaherpesvirus 1, 43.6% in the test on Coxsackievirus B4 and 66% in the test with Hepatovirus A. This compound also yielded an inhibition zone (IZ) in test [8] of 19 mm.

In general, MIC refers to the least concentration at which growth counts as inhibited.
